Measurements of several laboratories.
Protocols differ between the studies behind these lines.
Target: Dual specificity mitogen-activated protein kinase kinase 2 (MAP2K2, Homo sapiens, UniProt P36507)

O=C(c1ccc(Nc2nccc(-c3cc4ccccc4s3)n2)cc1)N1CCC(N2CCCC2)CC1  remaining binding (binding; competition with immobilised ligand; 1 µM): 60%
O=C(Nc1c[nH]nc1C(=O)NC1CCNCC1)c1cc(F)cc(F)c1  remaining binding (binding; competition with immobilised ligand; 1 µM): 90%
Cc1nccc(COC(=O)N2C[C@@H]3[C@@H](CNC(=O)c4ccc5[nH]nnc5c4)[C@@H]3C2)n1  remaining binding (cell-free assay; competition with immobilised ligand; 1 µM): 84%
COc1ncc2cc3ccccc3nc2c1C#N  remaining binding (cell-free assay; competition with immobilised ligand; 5 µM): 92%
c1cncc(-c2cccc(Nc3nccc(NC4CCCCC4)n3)c2)c1  remaining binding (binding; competition with immobilised ligand; 10 µM): 83%
Cc1cnc(Nc2ccc(C(=O)N3CCC(N4CCCC4)CC3)cc2)nc1-c1cc2ccccc2s1  remaining binding (binding; competition with immobilised ligand; 1 µM): 26%
C[C@@]1(Cc2ccc(C#N)cc2)C(=O)N(c2cc(Cl)cc(Cl)c2)c2ncc(C(=O)NC3(c4nc(C5CCC5)no4)CC3)n21  remaining binding (cell-free assay; competition with immobilised ligand; 1 µM): 99%
CN(CCCC(F)(F)F)c1nccc(-c2cnn3ncccc23)n1  remaining binding (binding; 1 µM): 100%
C[C@@H]1CN(c2cc(-c3n[nH]c4ccc(OC5(C)CC5)cc34)ncn2)C[C@H](C)O1  remaining binding (cell-free assay; competition with immobilised ligand; 0.1 µM): 85%
CN(C)c1nccc(-c2cnc3ncccn23)n1  remaining binding (binding; 1 µM): 65%
C[C@@H](c1ccc(-n2cnc3c(N)ncnc32)cc1)N1CCc2nn(C)c(Cc3ccccc3)c2C1=O  remaining binding (binding; competition with immobilised ligand; 0.1 µM): 92%
c1cnn2ncc(-c3ccnc(N4CCC45COC5)n3)c2c1  remaining binding (binding; 1 µM): 81%
CC(=O)c1c(NS(C)(=O)=O)c2cc(-c3ccc(Cl)cc3)c(-c3ccc(Cl)cc3Cl)nc2n(C)c1=O  remaining binding (cell-free assay; competition with immobilised ligand; 1 µM): 100%
C[C@@H]1CN(c2ccc3ncc(-c4ccc5[nH]nc(C6CC6)c5c4)n3n2)C[C@H](C)O1  remaining binding (binding; competition with immobilised ligand; 50 nM): 72%
N[C@H]1CCN(c2nccc(-c3cnn4ncccc34)n2)C1  remaining binding (binding; 1 µM): 100%
Cc1c(NC(=O)c2cc(C(N)=O)nc3cc(F)ccc23)c(C(F)(F)F)nn1Cc1ccc(C(C)(C)C)cc1  remaining binding (cell-free assay; competition with immobilised ligand; 1 µM): 100%
CC1CCCN1c1nccc(-c2cnn3ncccc23)n1 (stereo not drawn)  remaining binding (binding; 1 µM): 96%
O=C(NS(=O)(=O)c1ccc(NCC2CCOCC2)c([N+](=O)[O-])c1)c1ccc(N2CCN(Cc3ccc(C(F)(F)F)cc3-c3ccc(Cl)cc3)CC2)cc1Oc1cnc2[nH]ccc2c1  remaining binding (cell-free assay; competition with immobilised ligand; 1 µM): 100%
CCN1CCN(Cc2ccc(C(=O)Nc3ccc(C)c(Oc4ccc5c(c4)CC(=O)N5)c3)cc2C(F)(F)F)CC1  remaining binding (binding; competition with immobilised ligand; 1 µM): 100%
F[C@@H]1CCN(c2nccc(-c3cnn4ncccc34)n2)C1  remaining binding (binding; 1 µM): 88%
O=C(NCCCN1CCOCC1)c1ccc(Nc2nccc(-c3cc4ccccc4s3)n2)cc1  remaining binding (binding; competition with immobilised ligand; 1 µM): 79%
COc1cnc(Nc2cccc(S(N)(=O)=O)c2)nc1N1CCN(c2ccccc2)CC1  remaining binding (binding; competition with immobilised ligand; 1 µM): 83%
CC(=O)N1CCC(c2ccc(C(=O)NC(=N)N)cc2C(F)(F)F)CC1  remaining binding (cell-free assay; competition with immobilised ligand; 1 µM): 96%
Nc1ncc2c(n1)-c1c([nH]c3ccc(C#CC4CC4)cc13)CCCC2  remaining binding (binding; competition with immobilised ligand; 1 µM): 96%
